The results in this text go back to ChEMBL document CHEMBL5046229 (Eur J Med Chem, 2022).

The structures appear in SMILES notation. Active and inactive are the calls of the source. The rule behind the calls is not given here.

Series [1] is described as follows: Drug metabolism in JAK2V6175 transgenic myelofibrosis C57BL/6 mouse spleen at 325 mg/kg, po assessed as metabolite formation measured after 4 hrs by LC-MS/MS analysis. The note with it: in vivo. Format: ADME, organism-based. In outline: (§1)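 Mice received a single oral dose of 325 mg/kg (n=4 per compound). Blood, spleen and bone marrow taken about 4 h later and homogenized. Extracts centrifuged at 10,000 × g and separated by reverse-phase C18 UPLC (0.1% formic acid water/acetonitrile gradient). Parent and metabolites quantified by MRM LC-MS/MS against internal-standard calibration (0.02–160 ng/mL, r² ≥ 0.99). Synthesized metabolite standards used for confirmation. Levels given as ng/g, mean ± SEM.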

Series [2] deals with Mus musculus. The series can be described thus: Antitumor activity against JAK2V6175 transgenic myelofibrosis C57BL/6 mouse cancer model assessed as reduction in spleen volume at 325 mg/kg, po administered daily for 4 days by magnetic resonance imaging analysis. The format is functional, organism-based. The note with it: time 4.0 day. In outline:
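Lethally irradiated C57BL/6 female recipients received 5 million mixed bone marrow cells (Mx1-Cre; JAK2V617F donor with WT, 1:9) and polyI:C twice 2 weeks after transplant. 325 mg/kg by oral gavage daily. Spleen volume by anatomic MRI at 7T after 4 days. Vehicle n=5, treated n=4; mean ± s.d., Welch's t-test.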

For series [3], the system named is Spleen. The series can be described thus: Effect of MAPK signalling pathway in JAK2V6175F transgenic myelofibrosis C57BL/6 mouse spleen assessed as reduction in ERK1/2 phosphorylation at 325 mg/kg, po daily for 5 days by flow cytometry analysis. Format: functional, organism-based. The note with it: time 5.0 day. In a few lines: (§2)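 JAK2V617F bone-marrow-transplant MF mice were dosed 325 mg/kg orally daily for 5 days, then sacrificed. Isolated cells stained intracellularly with APC-conjugated anti-pAKT (S473) or anti-pERK1/2 (T202/Y204). Mean fluorescence intensity measured by flow cytometry. Vehicle n=6, treated n=4; mean ± s.e.m., Welch's t-test.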

The nature of series [4]: Drug concentration in JAK2V6175 transgenic myelofibrosis C57BL/6 mouse spleen at 325 mg/kg, po measured after 4 hrs by LC-MS/MS analysis. The format is ADME, organism-based. The note with it: read-out: Ct. In a few lines:
as §1

The next series concerns SET-2. The series can be described thus: Antiproliferative activity against human SET-2 cells assessed as reduction in cell viability measured after 72 hrs by CellTiter-Fluor cell viability assay. Format: functional, cell-based. To be noted: SET-2, 72 h. In outline: (§3)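 Cells grown in DMEM or RPMI 1640 with 10% FBS (20% for SET-2), 37 °C, 5% CO₂. About 500–1,000 cells/well seeded and incubated 24 h, then exposed to final concentrations of 0.1–20 μM for 72 h. Viability read by fluorescence (CellTiter-Fluor). IC₅₀ calculated from 3 independent experiments in duplicate wells, reported as mean ± SEM.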

The test system of series [5] is D54 cell line. Put plainly: Antiproliferative activity against human D54 cells assessed as reduction in cell viability measured after 72 hrs by CellTiter-Fluor cell viability assay. The format is functional, cell-based. To be noted: D54, 72 h. In outline:
as §3

For series [6], the system named is D54 cell line. Put plainly: Inhibition of ERK phosphorylation in human D-54 cells assessed as change in phosphorylated ERK level at 10 uM for 30 minutes in presence of PDGF by western blot analysis relative to control. The format is cell-based. Also on record: scale not given: the % may be the effect or the level left. In a few lines:
(§4)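 A375 and D54 cells grown in DMEM with 10% FBS; SET-2 in RPMI with 20% FBS. Cells treated 30 min at 10 μM; A375 and D54 also received PDGF 50 ng/ml, which was omitted for SET-2. Cells lysed in RIPA with protease and phosphatase inhibitors, then SDS-PAGE/western blot for pAKT S473, pERK1/2 T202/Y204, total AKT and total ERK. Densitometry of phospho signal normalized to total protein, expressed as % of control. 3 independent experiments, mean ± SEM.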
(In general: Immunoblotting shows a protein as a band on a membrane.)

The test system of series [7] is A-375. Put plainly: Inhibition of ERK phosphorylation in human A-375 cells assessed as change in phosphorylated ERK level at 10 uM for 30 minutes in presence of PDGF by western blot analysis relative to control. Format: cell-based. Details: scale not given: the % may be the effect or the level left. In a few lines: as §4
Series [8] has as its system Mus musculus. Put plainly: Antitumor activity against JAK2V6175 transgenic myelofibrosis C57BL/6 mouse cancer model assessed as reduction in spleen weight at 325 mg/kg, po administered daily for 5 days. To be noted: time 5 day. Also on record: scale not given: the % may be the effect or the level left.
Series [9] deals with Spleen. Put plainly: Effect in JAK2V6175 transgenic myelofibrosis C57BL/6 mouse spleen assessed as reduction in ERK1/2 phosphorylation at 325 mg/kg, po administered daily for 5 days by flow cytometry analysis. The note with it: time 5.0 day. (A flow cytometer gives signals particle by particle.)
For series [10], the system named is Spleen. The series can be described thus: Effect of PI3K signalling pathway in JAK2V6175 transgenic myelofibrosis C57BL/6 mouse spleen assessed as reduction in AKT phosphorylation at 325 mg/kg, po administered daily for 5 days by flow cytometry analysis. The format is functional, organism-based. To be noted: time 5.0 day. In outline:
as §2

The subject of series [11] is D54 cell line. The series can be described thus: Inhibition of AKT phosphorylation in human D-54 cells assessed as change in phosphorylated Akt level at 10 uM for 30 minutes in presence of PDGF by western blot analysis relative to control. Format: cell-based. Also on record: scale not given: the % may be the effect or the level left. In outline:
as §4

Series [12] deals with Spleen. Put plainly: Effect of MAPK signalling pathway in JAK2V6175 transgenic myelofibrosis C57BL/6 mouse spleen assessed as reduction in […] phosphorylation at 325 mg/kg, po administered daily for 5 days by flow cytometry analysis. Format: functional, organism-based. The note with it: time 5.0 day. In a few lines: as §2
In series [13] the test system is A-375. Put plainly: Antiproliferative activity against human A-375 cells assessed as reduction in cell viability measured after 72 hrs by CellTiter-Fluor cell viability assay. Format: functional, cell-based. To be noted: A-375, 72 h. In outline:
as §3

Series [14] can be described thus: Drug concentration in JAK2V6175 transgenic myelofibrosis C57BL/6 mouse blood at 325 mg/kg, po measured after 4 hrs by LC-MS/MS analysis. Format: ADME, organism-based. To be noted: whole blood, read-out: Ct. In a few lines: as §1
Series [15] is described as follows: Drug metabolism in JAK2V6175 transgenic myelofibrosis C57BL/6 mouse blood at 325 mg/kg, po assessed as metabolite formation measured after 4 hrs by LC-MS/MS analysis. Format: ADME, organism-based. To be noted: in vivo. In a few lines:
as §1

A short description of series [16]: Drug concentration in JAK2V6175 transgenic myelofibrosis C57BL/6 mouse bone marrow at 325 mg/kg, po measured after 4 hrs by LC-MS/MS analysis. Format: ADME, organism-based. To be noted: read-out: Ct. In a few lines:
as §1

The nature of series [17]: Drug metabolism in JAK2V6175 transgenic myelofibrosis C57BL/6 mouse bone marrow at 325 mg/kg, po assessed as metabolite formation measured after 4 hrs by LC-MS/MS analysis. The format is ADME, organism-based. The note with it: in vivo. In a few lines: as §1
For series [18], the system named is A-375. The series can be described thus: Inhibition of AKT phosphorylation in human A-375 cells assessed as change in phosphorylated Akt level at 10 uM for 30 minutes in presence of PDGF by western blot analysis relative to control. Details: scale not given: the % may be the effect or the level left. Format: cell-based. In outline:
as §4

Series [19] deals with SET2. The series can be described thus: Inhibition of AKT phosphorylation in human SET2 cells assessed as change in phosphorylated Akt level at 10 uM for 30 minutes in absence of PDGF by western blot analysis relative to control. Details: scale not given: the % may be the effect or the level left.
Series [20] has as its system SET2. The series can be described thus: Inhibition of ERK phosphorylation in human SET2 cells assessed as change in phosphorylated ERK level at 10 uM for 30 minutes in absence of PDGF by western blot analysis relative to control. Also on record: scale not given: the % may be the effect or the level left.
Series [21] deals with Phosphatidylinositol 4,5-bisphosphate 3-kinase catalytic subunit alpha isoform (Homo sapiens, UniProt P42336). Put plainly: Inhibition of human PI3Kalpha by TR-FRET based Adapta assay.
The target of series [22] is Phosphatidylinositol 4,5-bisphosphate 3-kinase catalytic subunit beta isoform (Homo sapiens, UniProt P42338). The series can be described thus: Inhibition of human PI3Kbeta by TR-FRET based Adapta assay. (TR-FRET usually uses a lanthanide donor and a delayed reading to cut background.)
Series [23] concerns the target Dual specificity mitogen-activated protein kinase kinase 1 (Homo sapiens, UniProt Q02750). The series can be described thus: Inhibition of human MEK-1 by Lanthascreen TR-FRET assay.
Series [24] has as its target T1, Phosphatidylinositol 4,5-bisphosphate 3-kinase catalytic subunit delta isoform (Homo sapiens, UniProt O00329).
T1 sequence (O00329 whole entry): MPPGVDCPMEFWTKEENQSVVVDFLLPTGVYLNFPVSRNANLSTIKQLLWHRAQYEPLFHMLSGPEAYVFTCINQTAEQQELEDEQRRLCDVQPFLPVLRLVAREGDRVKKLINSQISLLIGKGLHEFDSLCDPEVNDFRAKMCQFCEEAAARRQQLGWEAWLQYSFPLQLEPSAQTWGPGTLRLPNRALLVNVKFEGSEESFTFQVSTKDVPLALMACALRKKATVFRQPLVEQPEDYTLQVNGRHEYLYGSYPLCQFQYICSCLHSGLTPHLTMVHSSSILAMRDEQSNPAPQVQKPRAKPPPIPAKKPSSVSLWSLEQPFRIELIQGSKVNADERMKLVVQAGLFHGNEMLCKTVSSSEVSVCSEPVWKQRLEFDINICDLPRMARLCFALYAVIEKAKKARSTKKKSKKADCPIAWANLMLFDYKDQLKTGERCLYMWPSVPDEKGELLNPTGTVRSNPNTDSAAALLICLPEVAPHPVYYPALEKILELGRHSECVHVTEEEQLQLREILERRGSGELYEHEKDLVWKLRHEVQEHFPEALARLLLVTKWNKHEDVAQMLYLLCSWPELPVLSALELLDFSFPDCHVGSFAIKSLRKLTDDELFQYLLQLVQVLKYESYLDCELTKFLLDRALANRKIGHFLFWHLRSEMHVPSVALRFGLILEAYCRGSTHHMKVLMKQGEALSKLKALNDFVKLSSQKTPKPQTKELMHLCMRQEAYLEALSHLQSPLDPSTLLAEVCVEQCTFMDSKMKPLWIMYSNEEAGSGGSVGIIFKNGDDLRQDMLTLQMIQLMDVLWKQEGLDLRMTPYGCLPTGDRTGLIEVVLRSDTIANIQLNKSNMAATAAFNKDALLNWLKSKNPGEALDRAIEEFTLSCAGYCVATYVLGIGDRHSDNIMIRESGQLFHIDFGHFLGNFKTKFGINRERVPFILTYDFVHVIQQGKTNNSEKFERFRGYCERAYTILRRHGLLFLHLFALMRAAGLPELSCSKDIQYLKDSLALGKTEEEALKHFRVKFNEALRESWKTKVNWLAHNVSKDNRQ
Put plainly: Inhibition of human PI3Kdelta by TR-FRET based Adapta assay.

The target of series [25] is Phosphatidylinositol 4,5-bisphosphate 3-kinase catalytic subunit gamma isoform (Homo sapiens, UniProt P48736). Put plainly: Inhibition of human PI3Kgamma by TR-FRET based Adapta assay.
Phosphatidylinositol 4,5-bisphosphate 3-kinase catalytic subunit gamma isoform, sequence (P48736 whole entry, canonical isoform): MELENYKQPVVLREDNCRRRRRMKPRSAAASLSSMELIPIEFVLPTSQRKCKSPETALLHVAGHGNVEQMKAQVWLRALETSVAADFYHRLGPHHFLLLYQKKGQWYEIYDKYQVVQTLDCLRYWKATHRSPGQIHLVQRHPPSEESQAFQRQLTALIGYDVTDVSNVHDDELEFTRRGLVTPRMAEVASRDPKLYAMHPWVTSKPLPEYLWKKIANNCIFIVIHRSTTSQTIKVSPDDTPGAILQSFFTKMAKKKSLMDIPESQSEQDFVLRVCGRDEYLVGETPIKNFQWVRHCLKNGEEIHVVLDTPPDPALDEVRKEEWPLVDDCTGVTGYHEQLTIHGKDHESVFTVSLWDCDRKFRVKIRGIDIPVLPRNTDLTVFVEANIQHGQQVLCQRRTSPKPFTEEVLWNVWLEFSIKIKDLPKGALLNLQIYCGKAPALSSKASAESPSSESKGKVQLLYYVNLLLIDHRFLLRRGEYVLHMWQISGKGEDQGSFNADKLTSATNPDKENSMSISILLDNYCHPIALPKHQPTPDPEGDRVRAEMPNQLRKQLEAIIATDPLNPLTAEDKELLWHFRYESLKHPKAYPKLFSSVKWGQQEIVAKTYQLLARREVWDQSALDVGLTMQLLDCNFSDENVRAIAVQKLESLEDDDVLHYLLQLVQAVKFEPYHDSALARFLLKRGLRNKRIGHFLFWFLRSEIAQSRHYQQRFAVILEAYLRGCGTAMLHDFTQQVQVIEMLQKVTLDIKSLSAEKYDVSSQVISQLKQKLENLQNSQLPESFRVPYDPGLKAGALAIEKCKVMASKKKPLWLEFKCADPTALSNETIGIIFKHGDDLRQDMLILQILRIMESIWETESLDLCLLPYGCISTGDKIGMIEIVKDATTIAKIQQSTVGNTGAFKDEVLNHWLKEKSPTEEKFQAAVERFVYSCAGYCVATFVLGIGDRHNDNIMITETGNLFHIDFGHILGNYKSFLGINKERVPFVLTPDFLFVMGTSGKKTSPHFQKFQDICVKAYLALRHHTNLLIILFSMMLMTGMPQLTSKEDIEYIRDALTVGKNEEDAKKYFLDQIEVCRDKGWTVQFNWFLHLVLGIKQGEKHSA

Phosphatidylinositol 4,5-bisphosphate 3-kinase catalytic subunit beta isoform, sequence (P42338 whole entry, canonical isoform): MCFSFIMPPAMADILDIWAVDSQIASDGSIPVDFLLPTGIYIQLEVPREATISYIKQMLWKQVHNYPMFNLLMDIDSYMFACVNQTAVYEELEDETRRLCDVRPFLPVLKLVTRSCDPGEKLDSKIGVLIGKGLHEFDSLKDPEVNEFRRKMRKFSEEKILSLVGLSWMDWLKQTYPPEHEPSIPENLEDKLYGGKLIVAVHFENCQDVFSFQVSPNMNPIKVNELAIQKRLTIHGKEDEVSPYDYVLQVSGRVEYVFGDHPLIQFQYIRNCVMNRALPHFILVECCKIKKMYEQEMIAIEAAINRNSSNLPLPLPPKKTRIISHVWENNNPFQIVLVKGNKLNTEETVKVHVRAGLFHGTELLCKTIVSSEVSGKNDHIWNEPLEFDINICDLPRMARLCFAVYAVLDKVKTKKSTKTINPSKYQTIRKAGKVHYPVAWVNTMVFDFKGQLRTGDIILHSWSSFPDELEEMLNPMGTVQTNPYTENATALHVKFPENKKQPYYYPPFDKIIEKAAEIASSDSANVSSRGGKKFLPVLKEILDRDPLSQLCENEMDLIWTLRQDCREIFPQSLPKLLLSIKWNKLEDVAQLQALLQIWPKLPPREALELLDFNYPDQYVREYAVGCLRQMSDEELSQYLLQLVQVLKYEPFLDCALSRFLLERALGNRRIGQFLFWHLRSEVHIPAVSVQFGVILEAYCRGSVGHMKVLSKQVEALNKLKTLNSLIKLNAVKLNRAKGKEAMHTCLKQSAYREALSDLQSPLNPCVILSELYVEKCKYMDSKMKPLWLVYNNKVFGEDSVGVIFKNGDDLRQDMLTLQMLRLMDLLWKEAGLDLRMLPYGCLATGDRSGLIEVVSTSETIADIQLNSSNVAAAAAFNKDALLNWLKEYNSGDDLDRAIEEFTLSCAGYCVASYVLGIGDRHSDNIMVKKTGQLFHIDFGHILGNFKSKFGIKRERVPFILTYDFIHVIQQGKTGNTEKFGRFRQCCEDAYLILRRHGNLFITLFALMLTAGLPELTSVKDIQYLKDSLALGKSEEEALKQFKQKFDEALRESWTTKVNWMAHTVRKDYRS
Dual specificity mitogen-activated protein kinase kinase 1, sequence (Q02750 whole entry, canonical isoform): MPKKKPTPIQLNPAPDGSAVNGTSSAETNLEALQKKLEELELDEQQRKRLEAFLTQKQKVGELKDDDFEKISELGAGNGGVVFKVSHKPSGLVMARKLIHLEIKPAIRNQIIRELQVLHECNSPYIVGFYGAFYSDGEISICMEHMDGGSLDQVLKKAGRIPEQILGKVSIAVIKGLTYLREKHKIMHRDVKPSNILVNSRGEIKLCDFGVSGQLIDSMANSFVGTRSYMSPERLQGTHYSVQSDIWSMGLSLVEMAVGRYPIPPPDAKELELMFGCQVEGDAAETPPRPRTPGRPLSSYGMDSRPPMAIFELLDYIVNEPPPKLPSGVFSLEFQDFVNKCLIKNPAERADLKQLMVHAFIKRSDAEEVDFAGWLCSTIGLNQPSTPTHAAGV
Phosphatidylinositol 4,5-bisphosphate 3-kinase catalytic subunit alpha isoform, sequence (P42336 whole entry, canonical isoform): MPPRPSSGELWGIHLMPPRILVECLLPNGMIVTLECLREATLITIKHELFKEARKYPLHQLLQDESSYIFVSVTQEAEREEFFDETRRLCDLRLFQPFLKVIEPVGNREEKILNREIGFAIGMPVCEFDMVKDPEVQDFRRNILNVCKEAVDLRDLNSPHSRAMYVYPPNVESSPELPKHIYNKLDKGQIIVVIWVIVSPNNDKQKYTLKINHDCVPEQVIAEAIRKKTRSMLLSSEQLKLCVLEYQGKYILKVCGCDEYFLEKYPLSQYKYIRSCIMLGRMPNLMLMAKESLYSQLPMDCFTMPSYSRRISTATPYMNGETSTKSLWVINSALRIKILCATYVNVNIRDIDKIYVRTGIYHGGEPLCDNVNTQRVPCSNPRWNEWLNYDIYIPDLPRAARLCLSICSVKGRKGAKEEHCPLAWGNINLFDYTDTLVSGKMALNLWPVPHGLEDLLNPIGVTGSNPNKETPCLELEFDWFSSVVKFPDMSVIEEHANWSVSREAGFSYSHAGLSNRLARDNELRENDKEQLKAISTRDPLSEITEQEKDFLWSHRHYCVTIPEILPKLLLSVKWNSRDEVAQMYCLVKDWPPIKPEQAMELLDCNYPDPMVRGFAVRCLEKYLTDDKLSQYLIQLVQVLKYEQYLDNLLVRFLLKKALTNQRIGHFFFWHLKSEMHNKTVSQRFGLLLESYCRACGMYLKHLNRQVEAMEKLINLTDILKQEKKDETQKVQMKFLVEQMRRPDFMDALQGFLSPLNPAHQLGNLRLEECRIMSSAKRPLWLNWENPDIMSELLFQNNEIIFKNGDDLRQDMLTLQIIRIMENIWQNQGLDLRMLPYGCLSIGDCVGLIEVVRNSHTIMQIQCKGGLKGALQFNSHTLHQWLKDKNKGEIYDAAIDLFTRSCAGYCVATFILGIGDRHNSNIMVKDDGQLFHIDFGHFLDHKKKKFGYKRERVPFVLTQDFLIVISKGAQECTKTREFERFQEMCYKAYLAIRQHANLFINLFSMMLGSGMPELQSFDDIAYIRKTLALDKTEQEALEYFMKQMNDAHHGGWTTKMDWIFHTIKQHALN

A word on the IC50: it is the concentration needed to halve the response being measured. On to `O=C(NOCCOCCOCCOCCN(CCO)c1nc(N2CCOCC2)nc(-n2c(C(F)F)nc3ccccc32)n1)c1ccc(F)c(F)c1Nc1ccc(I)cc1F`, for which the Drug metabolism entry in series [1], in [15] and in series [17] was “Metabolite_Detected” throughout. The outcome with Mus musculus [2] was Active. Further, the inhibition result in the series on Spleen [3], with Spleen [9], in the series on Spleen [10] and in the series on Spleen [12] was “Active” throughout. Moreover, the concentration at 4 h in series [4], in [14] and in [16] was 2000 ng/g throughout. Moreover, the figures for the IC50 with SET-2, in the series with D54 cell line [5] and in the series on A-375 [13] were 7 µM, 9.9 µM and 8.5 µM, respectively. For the same molecule, the Activity with D54 cell line [6] came to 87.3%; with A-375 [7], 96%; in the series on Mus musculus [8], 53%; in the series with D54 cell line [11] it was 65.3%; in the series with A-375 [18] it was 70.8%; with SET2 [19] it was 54.8%. Further, in the series with SET2 [20], the Activity stood at 90%.
`O=C(NOCCOCCOCCOCCNc1nc(N2CCOCC2)nc(-n2c(C(F)F)nc3ccccc32)n1)c1ccc(F)c(F)c1Nc1ccc(I)cc1F`: the Drug metabolism entry in series [1], in series [15] and in series [17] was “Metabolite_Detected” throughout. Moreover, the IC50 came to 0.13 µM in series [21]; 1.54 µM in series [22]; 10.7 µM with SET-2; 17.3 µM in the series on D54 cell line [5]; 0.124 µM in [23]; 10.7 µM with A-375 [13]. Moreover, the IC50 in series [24] was 0.236 µM; in series [25] it was 2.74 µM. Also, the outcome in the series with Mus musculus [2] was Active. The inhibition entry in the series with Spleen [3], in the series with Spleen [9], in the series with Spleen [10] and in the series on Spleen [12] was “Active” each time. Besides, the concentration at 4 h in series [4], in series [14] and in series [16] was 2000 ng/g each time. The Activity in the series on D54 cell line [6] was 66.4%; with A-375 [7] it was 85.5%; in the series on Mus musculus [8], 35%; with D54 cell line [11], 22.5%; in the series on A-375 [18], 23.7%; in the series with SET2 [19] it was 28.9%. Also, the Activity in the series on SET2 [20] was 76.8%.
